Test system: U2OS
Assay: Multiplex assay against U2OS
Assay type: toxicity, cell-based
Details: human
Summary of the method: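 Per cents of healthy-nucleus cells form the tubulin, mitochondrial-mass and membrane-permeability phenotype values. Live cells were stained at seeding with Hoechst33342, BioTracker Green Microtubule Cytoskeleton Dye, MitoTracker Red and Annexin V Alexa Fluor 680. After compound addition they were imaged on a CQ1 microscope at 37°C and 5% CO2, and CellPathfinder machine-learning gating split them into Hoechst high-intensity objects or normal cells, normal cells into healthy, pyknosed or fragmented nuclei, and pyknosed cells into mitotic or apoptotic.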

[1] = 12 h, 1 µM, compound concentration 1 uM, replicate 1
[2] = 12 h, 1 µM, compound concentration 1 uM, replicate 2
[3] = 12 h, 10 µM, compound concentration 10 uM, replicate 1
[4] = 12 h, 10 µM, compound concentration 10 uM, replicate 2
[5] = 24 h, 1 µM, compound concentration 1 uM, replicate 1
[6] = 24 h, 1 µM, compound concentration 1 uM, replicate 2
[7] = 24 h, 10 µM, compound concentration 10 uM, replicate 1
[8] = 24 h, 10 µM, compound concentration 10 uM, replicate 2
[9] = 48 h, 1 µM, compound concentration 1 uM, replicate 1
[10] = 48 h, 1 µM, compound concentration 1 uM, replicate 2
[11] = 48 h, 10 µM, compound concentration 10 uM, replicate 1
[12] = 48 h, 10 µM, compound concentration 10 uM, replicate 2

Nc1nc(CC(=O)Nc2ccc(CCNC[C@H](O)c3ccccc3)cc2)cs1 [MIRABEGRON]
Population Apoptotic (%) [1]: 86% | Population Fragmented Nuclei (%) [1]: 24% | Population Healthy Nuclei (%) [1]: 62% | Population Hoechst High Intensity Objects (%) [1]: 1% | Population Membrane Permeable-Phenotype (%) [1]: 6% | Population Mitochondria Different-Phenotype (%) [1]: 3% | Population Mitotic Cells (%) [1]: 13% | Population Normal (%) [1]: 98% | Population Pyknosed Nuclei (%) [1]: 12% | Population Tubulin-Different-Phenotype (%) [1]: 4% | Total Cell Count [1]: 240 | Population Apoptotic (%) [2]: 100% | Population Fragmented Nuclei (%) [2]: 13% | Population Healthy Nuclei (%) [2]: 74% | Population Hoechst High Intensity Objects (%) [2]: 0% | Population Membrane Permeable-Phenotype (%) [2]: 5% | Population Mitochondria Different-Phenotype (%) [2]: 2% | Population Mitotic Cells (%) [2]: 0% | Population Normal (%) [2]: 99% | Population Tubulin-Different-Phenotype (%) [2]: 5% | Total Cell Count [2]: 107 | Population Apoptotic (%) [3]: 86% | Population Fragmented Nuclei (%) [3]: 18% | Population Healthy Nuclei (%) [3]: 70% | Population Hoechst High Intensity Objects (%) [3]: 1% | Population Membrane Permeable-Phenotype (%) [3]: 6% | Population Mitochondria Different-Phenotype (%) [3]: 2% | Population Mitotic Cells (%) [3]: 13% | Population Normal (%) [3]: 98% | Population Pyknosed Nuclei (%) [3]: 11% | Population Tubulin-Different-Phenotype (%) [3]: 4% | Total Cell Count [3]: 319 | Population Apoptotic (%) [4]: 66% | Population Fragmented Nuclei (%) [4]: 21% | Population Healthy Nuclei (%) [4]: 71% | Population Hoechst High Intensity Objects (%) [4]: 0% | Population Membrane Permeable-Phenotype (%) [4]: 7% | Population Mitochondria Different-Phenotype (%) [4]: 3% | Population Mitotic Cells (%) [4]: 33% | Population Normal (%) [4]: 99% | Population Pyknosed Nuclei (%) [4]: 6% | Population Tubulin-Different-Phenotype (%) [4]: 1% | Total Cell Count [4]: 136 | Population Apoptotic (%) [5]: 82% | Population Fragmented Nuclei (%) [5]: 21% | Population Healthy Nuclei (%) [5]: 70% | Population Hoechst High Intensity Objects (%) [5]: 2% | Population Membrane Permeable-Phenotype (%) [5]: 4% | Population Mitochondria Different-Phenotype (%) [5]: 2% | Population Mitotic Cells (%) [5]: 17% | Population Normal (%) [5]: 97% | Population Pyknosed Nuclei (%) [5]: 8% | Population Tubulin-Different-Phenotype (%) [5]: 3% | Total Cell Count [5]: 289 | Population Apoptotic (%) [6]: 58% | Population Fragmented Nuclei (%) [6]: 11% | Population Healthy Nuclei (%) [6]: 79% | Population Hoechst High Intensity Objects (%) [6]: 0% | Population Membrane Permeable-Phenotype (%) [6]: 9% | Population Mitochondria Different-Phenotype (%) [6]: 3% | Population Mitotic Cells (%) [6]: 41% | Population Normal (%) [6]: 99% | Population Pyknosed Nuclei (%) [6]: 9% | Population Tubulin-Different-Phenotype (%) [6]: 7% | Total Cell Count [6]: 125 | Population Apoptotic (%) [7]: 86% | Population Fragmented Nuclei (%) [7]: 17% | Population Healthy Nuclei (%) [7]: 75% | Population Hoechst High Intensity Objects (%) [7]: 1% | Population Membrane Permeable-Phenotype (%) [7]: 5% | Population Mitochondria Different-Phenotype (%) [7]: 3% | Population Mitotic Cells (%) [7]: 13% | Population Normal (%) [7]: 98% | Population Pyknosed Nuclei (%) [7]: 7% | Population Tubulin-Different-Phenotype (%) [7]: 3% | Total Cell Count [7]: 405 | Population Apoptotic (%) [8]: 76% | Population Fragmented Nuclei (%) [8]: 20% | Population Healthy Nuclei (%) [8]: 71% | Population Membrane Permeable-Phenotype (%) [8]: 9% | Population Mitochondria Different-Phenotype (%) [8]: 5% | Population Mitotic Cells (%) [8]: 23% | Population Tubulin-Different-Phenotype (%) [8]: 4% | Total Cell Count [8]: 167 | Population Apoptotic (%) [9]: 84% | Population Fragmented Nuclei (%) [9]: 17% | Population Healthy Nuclei (%) [9]: 72% | Population Hoechst High Intensity Objects (%) [9]: 2% | Population Membrane Permeable-Phenotype (%) [9]: 4% | Population Mitochondria Different-Phenotype (%) [9]: 3% | Population Mitotic Cells (%) [9]: 15% | Population Normal (%) [9]: 97% | Population Pyknosed Nuclei (%) [9]: 9% | Population Tubulin-Different-Phenotype (%) [9]: 3% | Total Cell Count [9]: 394 | Population Apoptotic (%) [10]: 78% | Population Fragmented Nuclei (%) [10]: 12% | Population Healthy Nuclei (%) [10]: 74% | Population Membrane Permeable-Phenotype (%) [10]: 8% | Population Mitotic Cells (%) [10]: 21% | Population Pyknosed Nuclei (%) [10]: 13% | Population Tubulin-Different-Phenotype (%) [10]: 7% | Total Cell Count [10]: 179 | Population Apoptotic (%) [11]: 87% | Population Fragmented Nuclei (%) [11]: 14% | Population Healthy Nuclei (%) [11]: 74% | Population Hoechst High Intensity Objects (%) [11]: 2% | Population Membrane Permeable-Phenotype (%) [11]: 5% | Population Mitochondria Different-Phenotype (%) [11]: 2% | Population Mitotic Cells (%) [11]: 12% | Population Normal (%) [11]: 97% | Population Pyknosed Nuclei (%) [11]: 10% | Population Tubulin-Different-Phenotype (%) [11]: 2% | Total Cell Count [11]: 534 | Population Apoptotic (%) [12]: 70% | Population Healthy Nuclei (%) [12]: 78% | Population Membrane Permeable-Phenotype (%) [12]: 3% | Population Mitochondria Different-Phenotype (%) [12]: 3% | Population Mitotic Cells (%) [12]: 29% | Population Pyknosed Nuclei (%) [12]: 7% | Population Tubulin-Different-Phenotype (%) [12]: 1% | Total Cell Count [12]: 232

Cc1cc(-c2ccc3c(c2)CC[C@H]3N2CC3(CCN(C(=O)Cc4cn5cc(C)sc5n4)CC3)C2)ncn1 [PF-5190457]
Population Apoptotic (%) [1]: 82% | Population Fragmented Nuclei (%) [1]: 24% | Population Healthy Nuclei (%) [1]: 65% | Population Hoechst High Intensity Objects (%) [1]: 1% | Population Membrane Permeable-Phenotype (%) [1]: 7% | Population Mitochondria Different-Phenotype (%) [1]: 3% | Population Mitotic Cells (%) [1]: 17% | Population Normal (%) [1]: 98% | Population Pyknosed Nuclei (%) [1]: 9% | Population Tubulin-Different-Phenotype (%) [1]: 4% | Total Cell Count [1]: 239 | Population Apoptotic (%) [2]: 63% | Population Fragmented Nuclei (%) [2]: 21% | Population Healthy Nuclei (%) [2]: 66% | Population Hoechst High Intensity Objects (%) [2]: 0% | Population Membrane Permeable-Phenotype (%) [2]: 4% | Population Mitotic Cells (%) [2]: 36% | Population Normal (%) [2]: 100% | Population Pyknosed Nuclei (%) [2]: 11% | Population Tubulin-Different-Phenotype (%) [2]: 3% | Total Cell Count [2]: 93 | Population Apoptotic (%) [3]: 61% | Population Fragmented Nuclei (%) [3]: 18% | Population Healthy Nuclei (%) [3]: 66% | Population Hoechst High Intensity Objects (%) [3]: 2% | Population Membrane Permeable-Phenotype (%) [3]: 7% | Population Mitochondria Different-Phenotype (%) [3]: 5% | Population Mitotic Cells (%) [3]: 38% | Population Normal (%) [3]: 97% | Population Pyknosed Nuclei (%) [3]: 14% | Population Tubulin-Different-Phenotype (%) [3]: 5% | Total Cell Count [3]: 238 | Population Apoptotic (%) [4]: 71% | Population Fragmented Nuclei (%) [4]: 14% | Population Healthy Nuclei (%) [4]: 74% | Population Hoechst High Intensity Objects (%) [4]: 1% | Population Membrane Permeable-Phenotype (%) [4]: 8% | Population Mitochondria Different-Phenotype (%) [4]: 10% | Population Mitotic Cells (%) [4]: 28% | Population Normal (%) [4]: 98% | Population Pyknosed Nuclei (%) [4]: 11% | Population Tubulin-Different-Phenotype (%) [4]: 6% | Total Cell Count [4]: 126 | Population Apoptotic (%) [5]: 69% | Population Fragmented Nuclei (%) [5]: 25% | Population Healthy Nuclei (%) [5]: 66% | Population Hoechst High Intensity Objects (%) [5]: 1% | Population Membrane Permeable-Phenotype (%) [5]: 8% | Population Mitochondria Different-Phenotype (%) [5]: 3% | Population Mitotic Cells (%) [5]: 30% | Population Normal (%) [5]: 98% | Population Pyknosed Nuclei (%) [5]: 8% | Population Tubulin-Different-Phenotype (%) [5]: 5% | Total Cell Count [5]: 282 | Population Apoptotic (%) [6]: 33% | Population Fragmented Nuclei (%) [6]: 21% | Population Healthy Nuclei (%) [6]: 76% | Population Hoechst High Intensity Objects (%) [6]: 0% | Population Membrane Permeable-Phenotype (%) [6]: 6% | Population Mitochondria Different-Phenotype (%) [6]: 1% | Population Mitotic Cells (%) [6]: 66% | Population Normal (%) [6]: 99% | Population Pyknosed Nuclei (%) [6]: 2% | Population Tubulin-Different-Phenotype (%) [6]: 2% | Total Cell Count [6]: 126 | Population Apoptotic (%) [7]: 67% | Population Fragmented Nuclei (%) [7]: 18% | Population Healthy Nuclei (%) [7]: 72% | Population Hoechst High Intensity Objects (%) [7]: 2% | Population Membrane Permeable-Phenotype (%) [7]: 3% | Population Mitochondria Different-Phenotype (%) [7]: 0% | Population Mitotic Cells (%) [7]: 32% | Population Normal (%) [7]: 97% | Population Pyknosed Nuclei (%) [7]: 9% | Population Tubulin-Different-Phenotype (%) [7]: 1% | Total Cell Count [7]: 295 | Population Apoptotic (%) [8]: 84% | Population Healthy Nuclei (%) [8]: 69% | Population Hoechst High Intensity Objects (%) [8]: 1% | Population Membrane Permeable-Phenotype (%) [8]: 11% | Population Mitochondria Different-Phenotype (%) [8]: 8% | Population Mitotic Cells (%) [8]: 15% | Population Normal (%) [8]: 98% | Population Pyknosed Nuclei (%) [8]: 12% | Population Tubulin-Different-Phenotype (%) [8]: 4% | Total Cell Count [8]: 154 | Population Apoptotic (%) [9]: 84% | Population Fragmented Nuclei (%) [9]: 20% | Population Healthy Nuclei (%) [9]: 71% | Population Hoechst High Intensity Objects (%) [9]: 0% | Population Membrane Permeable-Phenotype (%) [9]: 7% | Population Mitochondria Different-Phenotype (%) [9]: 4% | Population Mitotic Cells (%) [9]: 15% | Population Normal (%) [9]: 99% | Population Pyknosed Nuclei (%) [9]: 8% | Population Tubulin-Different-Phenotype (%) [9]: 4% | Total Cell Count [9]: 402 | Population Apoptotic (%) [10]: 66% | Population Fragmented Nuclei (%) [10]: 16% | Population Healthy Nuclei (%) [10]: 78% | Population Hoechst High Intensity Objects (%) [10]: 2% | Population Membrane Permeable-Phenotype (%) [10]: 4% | Population Mitochondria Different-Phenotype (%) [10]: 2% | Population Mitotic Cells (%) [10]: 33% | Population Normal (%) [10]: 97% | Population Pyknosed Nuclei (%) [10]: 5% | Population Tubulin-Different-Phenotype (%) [10]: 2% | Total Cell Count [10]: 184 | Population Apoptotic (%) [11]: 74% | Population Fragmented Nuclei (%) [11]: 16% | Population Healthy Nuclei (%) [11]: 71% | Population Hoechst High Intensity Objects (%) [11]: 3% | Population Membrane Permeable-Phenotype (%) [11]: 5% | Population Mitochondria Different-Phenotype (%) [11]: 2% | Population Mitotic Cells (%) [11]: 25% | Population Normal (%) [11]: 96% | Population Pyknosed Nuclei (%) [11]: 12% | Population Tubulin-Different-Phenotype (%) [11]: 3% | Total Cell Count [11]: 389 | Population Apoptotic (%) [12]: 76% | Population Fragmented Nuclei (%) [12]: 18% | Population Membrane Permeable-Phenotype (%) [12]: 11% | Population Mitochondria Different-Phenotype (%) [12]: 6% | Population Mitotic Cells (%) [12]: 23% | Population Pyknosed Nuclei (%) [12]: 10% | Population Tubulin-Different-Phenotype (%) [12]: 4% | Total Cell Count [12]: 217

Source: ChEMBL document CHEMBL5058577, “EUbOPEN Chemogenomics Library 2 (Multiplex)” (2022)
